Assay results published in ChEMBL document CHEMBL4270573, “Novel nicotinoyl pyrazoline derivates bearing N-methyl indole moiety as antitumor agents: Design, synthesis and evaluation” (Eur J Med Chem, 2018).
The source made the active and inactive calls. The calls are words filed in the database; no cut-off is given here.

Key:
[1] = test system: A549; experiment: Growth inhibition of human A549 cells after 48 hrs by MTT assay; assay type: functional; conditions: A549, 48 h
Summary of the method: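 Proliferation read-out; GI50 taken as the concentration giving 50% reduction of cancer cell proliferation.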

[2] = test system: HeLa; experiment: Cell cycle arrest in human HeLa cells assessed as accumulation at S phase at 0.080 uM after 24 hrs by propidium iodide staining based flow cytometric analysis (reference value: 17.46%); assay type: functional
Summary of the method: (§1)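 HepG2 and HeLa cells were exposed to 0, 0.020, 0.040, 0.060, 0.080 or 0.10 µM for 6, 12 or 24 h. DNA content was stained with propidium iodide and analysed by flow cytometry to give the percentage of cells in G0/G1, S and G2/M phases; sub-G1 cells were also recorded.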

[3] = test system: HeLa; experiment: Cell cycle arrest in human HeLa cells assessed as accumulation at G2/M phase at 0.080 uM after 24 hrs by propidium iodide staining based flow cytometric analysis (reference value: 17.72%); assay type: functional; summary of the method: as §1
[4] = test system: HeLa; experiment: Cell cycle arrest in human HeLa cells assessed as accumulation at S phase at 0.10 uM after 24 hrs by propidium iodide staining based flow cytometric analysis (reference value: 17.46%); assay type: functional; summary of the method: as §1
[5] = test system: HepG2; experiment: Cell cycle arrest in human HepG2 cells assessed as accumulation at G0/G1 phase at 0.060 uM after 24 hrs by propidium iodide staining based flow cytometric analysis (reference value: 55.63%); assay type: functional; summary of the method: as §1
[6] = test system: HepG2; experiment: Cell cycle arrest in human HepG2 cells assessed as accumulation at S phase at 0.10 uM after 24 hrs by propidium iodide staining based flow cytometric analysis (reference value: 20.40%); assay type: functional; summary of the method: as §1
[7] = test system: HepG2; experiment: Cell cycle arrest in human HepG2 cells assessed as accumulation at G2/M phase at 0.10 uM after 24 hrs by propidium iodide staining based flow cytometric analysis (reference value: 20.17%); assay type: functional; summary of the method: as §1
[8] = test system: HeLa; experiment: Induction of apoptosis in human HeLa cells assessed as early apoptotic cells at 0.020 uM after 24 hrs by Annexin V-FITC/propidium iodide staining based flow cytometric analysis (reference value: 6.17%); assay type: functional
Summary of the method: (§2)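 HepG2 and HeLa cells were exposed to 0, 0.02, 0.040, 0.060, 0.080 and 0.10 µM for 6, 12 and 24 h. Cells were double-stained with Annexin V-FITC/PI and read by flow cytometry. Apoptotic rate was the percentage of FITC-positive cells, counting early plus late apoptotic.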

[9] = test system: HeLa; experiment: Induction of apoptosis in human HeLa cells assessed as late apoptotic cells at 0.040 uM after 24 hrs by Annexin V-FITC/propidium iodide staining based flow cytometric analysis (reference value: 4.98%); assay type: functional; summary of the method: as §2
[10] = test system: HeLa; experiment: Induction of apoptosis in human HeLa cells assessed as early apoptotic cells at 0.080 uM after 24 hrs by Annexin V-FITC/propidium iodide staining based flow cytometric analysis (reference value: 6.17%); assay type: functional; summary of the method: as §2
[11] = test system: HepG2; experiment: Induction of apoptosis in human HepG2 cells assessed as late apoptotic cells at 0.040 uM after 24 hrs by Annexin V-FITC/propidium iodide staining based flow cytometric analysis (reference value: 2.93%); assay type: functional; summary of the method: as §2
[12] = test system: HepG2; experiment: Induction of apoptosis in human HepG2 cells assessed as necrotic cells at 0.040 uM after 24 hrs by Annexin V-FITC/propidium iodide staining based flow cytometric analysis (reference value: 0.270%); assay type: functional; summary of the method: as §2
[13] = test system: HepG2; experiment: Induction of apoptosis in human HepG2 cells assessed as early apoptotic cells at 0.060 uM after 24 hrs by Annexin V-FITC/propidium iodide staining based flow cytometric analysis (reference value: 2.31%); assay type: functional; summary of the method: as §2
[14] = test system: HepG2; experiment: Induction of apoptosis in human HepG2 cells assessed as necrotic cells at 0.060 uM after 24 hrs by Annexin V-FITC/propidium iodide staining based flow cytometric analysis (reference value: 0.270%); assay type: functional; summary of the method: as §2
[15] = test system: HeLa; experiment: Antitumor activity against human HeLa cells xenografted in nude mouse assessed as tumor weight at 10 mg/kg, ip after 14 days (reference value: 1.54 g); assay type: functional
[16] = test system: Mus musculus; experiment: Toxicity in nude mouse xenografted with human HeLa cells assessed as change in mouse spleen weight at 10 to 20 mg/kg, ip after 14 days; assay type: organism-based; conditions: in vivo, 336 h
[17] = test system: Mus musculus; experiment: Toxicity in nude mouse xenografted with human HeLa cells assessed as change in mouse kidney weight at 10 to 20 mg/kg, ip after 14 days; assay type: organism-based; conditions: in vivo, 336 h
[18] = Selectivity index, ratio of CC50 for HEK293T cells to GI50 for human HepG2 cells; assay type: toxicity; conditions: HEK293T cells and HepG2 cells, read-out: Selectivity Index
Summary of the method: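 Ratio CC50/GI50: CC50 is the concentration reducing non-tumour 293T cell proliferation by 50%; GI50 is the concentration reducing cancer cell proliferation by 50%.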

[19] = target: T1, Tubulin (Homo sapiens) (UniProt P68371+Q9H4B7+P0DPH7+P68366+Q13509+Q71U36+P04350+Q3ZCM7+P07437+P68363+Q9BQE3+Q6PEY2+Q13885+Q9BVA1+Q9BUF5); experiment: Inhibition of tubulin polymerization in human HepG2 cells assessed as multinucleated cell formation at 0.04 to 0.1 uM after 12 hrs by DAPI staining based immunofluorescence confocal laser scanning microscopic analysis
[20] = target: T1, Tubulin (Homo sapiens); experiment: Inhibition of tubulin polymerization in human HepG2 cells assessed as abnormal mitotic spindle formation at 0.04 to 0.1 uM after 12 hrs by DAPI staining based immunofluorescence confocal laser scanning microscopic analysis; assay type: cell-based
[21] = test system: HeLa; experiment: Antitumor activity against human HeLa cells xenografted in nude mouse assessed as relative tumor growth inhibition at 10 mg/kg, ip after 14 days (reference value: 59.92%); assay type: functional; conditions: 336 h, read-out: TGI
[22] = test system: HeLa; experiment: Antitumor activity against human HeLa cells xenografted in nude mouse assessed as loose and irregular arrangement of tumor cells at 10 to 20 mg/kg, ip after 14 days by hematoxylin and eosin staining based microscopic analysis; assay type: functional, organism-based
Summary of the method: (§3)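 Excised tumours and heart, liver, kidney and spleen were H&E-stained and examined microscopically. Tumour scoring covered cell arrangement and necrosis. Organ scoring covered inflammatory infiltration, edema, necrosis and cell morphology.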

[23] = test system: Mus musculus; experiment: Nephrotoxicity in nude mouse xenografted with human HeLa cells assessed as edema in kidney at 10 to 20 mg/kg, ip after 14 days by hematoxylin and eosin staining based microscopic analysis; assay type: toxicity, organism-based; conditions: in vivo, 336 h
[24] = test system: Mus musculus; experiment: Cardiotoxicity in nude mouse xenografted with human HeLa cells assessed as edema in heart at 10 to 20 mg/kg, ip after 14 days by hematoxylin and eosin staining based microscopic analysis; assay type: toxicity, organism-based; conditions: in vivo, 336 h; summary of the method: as §3
[25] = test system: Mus musculus; experiment: Hepatotoxicity in nude mouse xenografted with human HeLa cells assessed as necrosis in liver at 10 to 20 mg/kg, ip after 14 days by hematoxylin and eosin staining based microscopic analysis; assay type: toxicity, organism-based; conditions: in vivo, 336 h
Summary of the method: (§4)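 HeLa xenograft nude mice with tumours near 100 mm³, randomised to four groups of 28 mice in total. Dosing was intraperitoneal: vehicle, CA-4 10 mg/kg, or test compound at 10 or 20 mg/kg, continued for 14 days. Heart, liver, kidney and spleen were then H&E-stained and examined for inflammatory infiltration, edema, necrosis and cell morphology.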

[26] = test system: Mus musculus; experiment: Toxicity in nude mouse xenografted with human HeLa cells assessed as ulceration at 10 to 20 mg/kg, ip after 14 days; assay type: organism-based; conditions: in vivo, 336 h
[27] = test system: Mus musculus; experiment: Hepatotoxicity in nude mouse xenografted with human HeLa cells assessed as morphological changes in liver cells at 10 to 20 mg/kg, ip after 14 days by hematoxylin and eosin staining based microscopic analysis; assay type: toxicity, organism-based; conditions: in vivo, 336 h; summary of the method: as §4

GI50 [1]: 0.59 µM
inhibition [19]: Active
inhibition [20]: Active
SMILES: COc1cccc(C2=NN(C(=O)c3ccc(C)nc3)C(c3cn(C)c4ccc(OC)cc34)C2)c1 (configuration not stated)
Activity [2]: 9.17%
Activity [3]: 71.2%
Activity [4]: 17.88%
Activity [5]: 15.79%
Activity [6]: 27.64%
Activity [7]: 51.22%
Activity [8]: 3.24%
Activity [9]: 3.95%
Activity [10]: 30.2%
Activity [11]: 6.24%
Activity [12]: 2.2%
Activity [13]: 7.94%
Activity [14]: 1.45%
Activity [15]: 0.91 g
Activity [16]: Non-Toxic
Activity [17]: Non-Toxic
selectivity ratio [18]: 3 to 10
inhibition in vivo at 10 mg/kg [21]: 47.1%
Activity [22]: Active
Activity [23]: Non-Toxic
Activity [24]: Non-Toxic
Activity [25]: Non-Toxic
Activity [26]: Non-Toxic
Activity [27]: Non-Toxic
